pKi: −log10 of the molar value.
Assays:
Cannabinoid receptor 1 = Cannabinoid receptor 1 (Rattus norvegicus, UniProt P20272); test: Displacement of [3H]CP-55940 from CB1 receptor in rat brain; type: tissue-based; conditions: for pKi: read-out: Ki
Procedure, shortened: (§1)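 Competition binding against [3H]CP-55,940. CB1 came from rat brain membranes, and CB2 from membranes of HEK293 cells expressing mouse or human CB2. Curves were fitted by nonlinear regression to give IC50, and Ki was calculated from IC50. Each experiment was run in triplicate, and Ki values come from a single experiment.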

Cannabinoid receptor 2 [1] = molecular target: Cannabinoid receptor 2 (Mus musculus, UniProt P47936); test: Displacement of [3H]CP-55940 from mouse CB2 receptor expressed in HEK293 cell membranes; procedure, shortened: as §1
Cannabinoid receptor 2 [2] = molecular target: Cannabinoid receptor 2 (Homo sapiens, UniProt P34972); test: Displacement of [3H]CP-55940 from human CB2 receptor expressed in HEK293 cell membranes; conditions: for pKi: read-out: Ki; procedure, shortened: as §1
Cannabinoid receptor 2 (Homo sapiens, UniProt P34972), sequence (P34972 whole entry): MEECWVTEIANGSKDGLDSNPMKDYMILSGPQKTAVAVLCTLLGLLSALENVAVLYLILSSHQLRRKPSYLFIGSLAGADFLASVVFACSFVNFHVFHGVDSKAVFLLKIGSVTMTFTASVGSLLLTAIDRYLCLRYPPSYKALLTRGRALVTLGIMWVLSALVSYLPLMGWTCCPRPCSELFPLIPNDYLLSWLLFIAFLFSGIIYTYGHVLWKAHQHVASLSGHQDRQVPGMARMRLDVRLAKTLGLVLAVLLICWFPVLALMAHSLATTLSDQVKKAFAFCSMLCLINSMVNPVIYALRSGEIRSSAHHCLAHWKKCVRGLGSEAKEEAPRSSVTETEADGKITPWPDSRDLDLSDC

Cannabinoid receptor 2 (Mus musculus, UniProt P47936), sequence (P47936 whole entry): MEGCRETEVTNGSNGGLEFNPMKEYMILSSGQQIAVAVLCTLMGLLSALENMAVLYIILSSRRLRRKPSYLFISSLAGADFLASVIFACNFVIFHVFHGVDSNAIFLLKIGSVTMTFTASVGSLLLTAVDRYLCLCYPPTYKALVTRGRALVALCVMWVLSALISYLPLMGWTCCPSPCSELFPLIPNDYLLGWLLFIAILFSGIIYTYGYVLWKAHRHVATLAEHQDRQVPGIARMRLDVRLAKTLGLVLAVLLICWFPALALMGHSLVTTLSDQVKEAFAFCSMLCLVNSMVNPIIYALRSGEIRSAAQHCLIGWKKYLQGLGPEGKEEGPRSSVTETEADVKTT
Cannabinoid receptor 1, sequence (P20272 whole entry): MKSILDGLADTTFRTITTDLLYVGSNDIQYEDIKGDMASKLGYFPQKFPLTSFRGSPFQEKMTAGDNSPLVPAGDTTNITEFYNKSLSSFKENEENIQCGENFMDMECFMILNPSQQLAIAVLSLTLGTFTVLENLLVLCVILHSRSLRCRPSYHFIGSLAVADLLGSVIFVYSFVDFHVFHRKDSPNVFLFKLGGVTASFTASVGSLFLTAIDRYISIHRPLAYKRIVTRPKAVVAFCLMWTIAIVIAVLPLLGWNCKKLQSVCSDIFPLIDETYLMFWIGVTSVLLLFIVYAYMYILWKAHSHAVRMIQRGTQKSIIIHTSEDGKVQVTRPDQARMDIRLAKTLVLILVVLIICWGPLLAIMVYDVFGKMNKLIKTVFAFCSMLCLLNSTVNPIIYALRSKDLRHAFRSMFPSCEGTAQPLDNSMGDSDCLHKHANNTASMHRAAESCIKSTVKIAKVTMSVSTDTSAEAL

CC1(C)Oc2cc(N3C4CC5CC3CC(C4)O5)cc(O)c2[C@@H]2C[C@H](O)CC[C@H]21
pKi (Cannabinoid receptor 1): 5.74 | pKi (Cannabinoid receptor 2 [1]): 5.92 | pKi (Cannabinoid receptor 2 [2]): 5.74

CC1(C)Oc2cc(N3C4CC5CC3CC(C4)O5)cc(O)c2[C@@H]2C[C@@H](O)CC[C@H]21
pKi (Cannabinoid receptor 1): 4.65 | pKi (Cannabinoid receptor 2 [1]): 4.77 | pKi (Cannabinoid receptor 2 [2]): 4.83

CC1(C)Oc2cc(C(=O)N3C4CC5CC3CC(C4)O5)cc(O)c2[C@@H]2C[C@H](O)CC[C@H]21
Ki (Cannabinoid receptor 1): Not Active | pKi (Cannabinoid receptor 2 [1]): 5.60 | pKi (Cannabinoid receptor 2 [2]): 4.70

CC1(C)Oc2cc(C(=O)N3C4CC5CC3CC(C4)O5)cc(O)c2[C@@H]2C[C@@H](O)CC[C@H]21
Ki (Cannabinoid receptor 1): Not Active | pKi (Cannabinoid receptor 2 [1]): 5.07 | pKi (Cannabinoid receptor 2 [2]): 4.60

CC1(C)Oc2cc(CN3C4CC5CC3CC(C4)O5)cc(O)c2[C@@H]2C[C@H](O)CC[C@H]21
pKi (Cannabinoid receptor 1): 5.00 | pKi (Cannabinoid receptor 2 [1]): 5.06 | pKi (Cannabinoid receptor 2 [2]): 4.82

CC1(C)Oc2cc(CN3C4CC5CC3CC(C4)O5)cc(O)c2[C@@H]2C[C@@H](O)CC[C@H]21
pKi (Cannabinoid receptor 1): 3.90 | pKi (Cannabinoid receptor 2 [1]): 5.12 | pKi (Cannabinoid receptor 2 [2]): 5.30

CC1(C)Oc2cc(C(=O)NC34CC5CC(CC(C5)C3)C4)cc(O)c2[C@@H]2C[C@H](O)CC[C@H]21
pKi (Cannabinoid receptor 1): 4.10 | pKi (Cannabinoid receptor 2 [1]): 6.30 | pKi (Cannabinoid receptor 2 [2]): 5.06

CC1(C)Oc2cc(C(=O)NC34CC5CC(CC(C5)C3)C4)cc(O)c2[C@@H]2C[C@@H](O)CC[C@H]21
pKi (Cannabinoid receptor 1): 3.43 | pKi (Cannabinoid receptor 2 [1]): 5.12 | pKi (Cannabinoid receptor 2 [2]): 4.46

CC1(C)Oc2cc(C(=O)NC3C4CC5CC(C4)CC3C5)cc(O)c2[C@@H]2C[C@H](O)CC[C@H]21 (some centres undefined)
pKi (Cannabinoid receptor 1): 4.82 | pKi (Cannabinoid receptor 2 [1]): 5.92 | pKi (Cannabinoid receptor 2 [2]): 5.57

CC1(C)Oc2cc(C(=O)NC3C4CC5CC(C4)CC3C5)cc(O)c2[C@@H]2C[C@@H](O)CC[C@H]21 (some centres undefined)
pKi (Cannabinoid receptor 1): 4.00 | pKi (Cannabinoid receptor 2 [1]): 5.43 | pKi (Cannabinoid receptor 2 [2]): 4.82

CC1(C)Oc2cc(CNC34CC5CC(CC(C5)C3)C4)cc(O)c2[C@@H]2C[C@H](O)CC[C@H]21
pKi (Cannabinoid receptor 1): 3.82 | pKi (Cannabinoid receptor 2 [1]): 6.30 | pKi (Cannabinoid receptor 2 [2]): 5.00

CC1(C)Oc2cc(CNC34CC5CC(CC(C5)C3)C4)cc(O)c2[C@@H]2C[C@@H](O)CC[C@H]21
pKi (Cannabinoid receptor 1): 4.00 | pKi (Cannabinoid receptor 2 [1]): 5.30 | pKi (Cannabinoid receptor 2 [2]): 4.60

CC1(C)Oc2cc(CNC3C4CC5CC(C4)CC3C5)cc(O)c2[C@@H]2C[C@H](O)CC[C@H]21 (some centres undefined)
pKi (Cannabinoid receptor 1): 3.82 | pKi (Cannabinoid receptor 2 [1]): 5.21 | pKi (Cannabinoid receptor 2 [2]): 4.70

CC1(C)Oc2cc(CNC3C4CC5CC(C4)CC3C5)cc(O)c2[C@@H]2C[C@@H](O)CC[C@H]21 (some centres undefined)
Ki (Cannabinoid receptor 1): Not Active | pKi (Cannabinoid receptor 2 [1]): 5.12 | pKi (Cannabinoid receptor 2 [2]): 4.60

CC1(C)Oc2cc(C34CC5CC(CC(C5)O3)C4)cc(O)c2[C@@H]2C[C@H](O)CC[C@H]21
pKi (Cannabinoid receptor 1): 7.64 | pKi (Cannabinoid receptor 2 [1]): 7.74 | pKi (Cannabinoid receptor 2 [2]): 7.72

CC1(C)Oc2cc(C34CC5CC(CC(C5)O3)C4)cc(O)c2[C@@H]2C[C@@H](O)CC[C@H]21
pKi (Cannabinoid receptor 1): 6.26 | pKi (Cannabinoid receptor 2 [1]): 6.27 | pKi (Cannabinoid receptor 2 [2]): 5.89

CC1=CC[C@@H]2[C@@H](C1)c1c(O)cc(C34CC5CC(CC(C5)C3)C4)cc1OC2(C)C
Ki (Cannabinoid receptor 2 [2]; hek293): Not Active
